Common to all, as to format: functional
Test [1] deals with Staphylococcus aureus. The test can be described thus: Upregulation of blaZ gene expression in methicillin-resistant Staphylococcus aureus USA100 at 50 uM by RT-PCR method.
For test [2], the system named is Staphylococcus aureus. The test can be described thus: Potentiation of ceftazidime induced antibacterial activity against methicillin-resistant Staphylococcus aureus USA300 assessed as ceftazidime MIC at 50 uM after 18 hrs by CLSI protocol based broth microdilution assay.
Test [3] relates to Staphylococcus aureus. The test can be described thus: Potentiation of ampicillin induced antibacterial activity against methicillin-resistant Staphylococcus aureus COL assessed as fold change in ampicillin MIC at 50 uM after 18 hrs by CLSI protocol based broth microdilution assay.
For test [4], the system named is Staphylococcus aureus. Nature of the test: Potentiation of oxacillin induced antibacterial activity against methicillin-resistant Staphylococcus aureus USA100 assessed as oxacillin MIC at 50 uM after 18 hrs by CLSI protocol based broth microdilution assay.
Test [5] relates to Staphylococcus aureus. Nature of the test: Potentiation of methicillin induced antibacterial activity against methicillin-resistant Staphylococcus aureus USA100 assessed as methicillin MIC at 50 uM after 18 hrs by CLSI protocol based broth microdilution assay.
The subject of test [6] is Staphylococcus aureus. The test can be described thus: Potentiation of ceftazidime induced antibacterial activity against methicillin-resistant Staphylococcus aureus USA100 assessed as fold change in ceftazidime MIC at 50 uM after 18 hrs by CLSI protocol based broth microdilution assay.
Test [7] deals with Staphylococcus aureus. The test can be described thus: Potentiation of ceftazidime induced antibacterial activity against methicillin-resistant Staphylococcus aureus COL assessed as ceftazidime MIC at 50 uM after 18 hrs by CLSI protocol based broth microdilution assay.
For test [8], the system named is Staphylococcus aureus. Nature of the test: Upregulation of blaZ gene expression in methicillin-resistant Staphylococcus aureus ATCC 43300 at 50 uM by RT-PCR method.
For test [9], the system named is Staphylococcus aureus. The test can be described thus: Potentiation of methicillin induced antibacterial activity against methicillin-resistant Staphylococcus aureus COL assessed as fold change in methicillin MIC at 50 uM after 18 hrs by CLSI protocol based broth microdilution assay.
Test [10] concerns Staphylococcus aureus. Nature of the test: Potentiation of oxacillin induced antibacterial activity against methicillin-resistant Staphylococcus aureus USA300 harboring stk1 deletion mutant assessed as oxacillin MIC at 50 uM after 18 hrs by CLSI protocol based broth microdilution assay.
In test [11] the test system is Staphylococcus aureus. Nature of the test: Potentiation of cefoxitin induced antibacterial activity against methicillin-resistant Staphylococcus aureus ATCC 43300 assessed as fold change in cefoxitin MIC at 50 uM after 18 hrs by CLSI protocol based broth microdilution assay.
Test [12] concerns Staphylococcus aureus. Nature of the test: Upregulation of pbp2 gene expression in methicillin-resistant Staphylococcus aureus ATCC 43300 assessed as fold change by RT-PCR method.
Test [13] relates to Staphylococcus aureus. Nature of the test: Potentiation of cefoxitin induced antibacterial activity against methicillin-resistant Staphylococcus aureus COL assessed as fold change in cefoxitin MIC at 50 uM after 18 hrs by CLSI protocol based broth microdilution assay.
For test [14], the system named is Staphylococcus aureus. The test can be described thus: Potentiation of methicillin induced antibacterial activity against methicillin-resistant Staphylococcus aureus COL assessed as fold change in methicillin MIC at 25 uM after 18 hrs by CLSI protocol based broth microdilution assay.
The subject of test [15] is Staphylococcus aureus. The test can be described thus: Potentiation of ampicillin induced antibacterial activity against methicillin-resistant Staphylococcus aureus COL assessed as fold change in ampicillin MIC at 25 uM after 18 hrs by CLSI protocol based broth microdilution assay.
The subject of test [16] is Staphylococcus aureus. The test can be described thus: Upregulation of blaZ gene expression in methicillin-resistant Staphylococcus aureus ATCC 43300 at 25 uM by RT-PCR method.
The subject of test [17] is Staphylococcus aureus. Nature of the test: Upregulation of mecA gene expression in methicillin-resistant Staphylococcus aureus ATCC 43300 at 25 uM by RT-PCR method.
Test [18] relates to Staphylococcus aureus. Nature of the test: Potentiation of oxacillin induced antibacterial activity against methicillin-resistant Staphylococcus aureus ATCC 43300 assessed as oxacillin MIC at 25 uM after 18 hrs by CLSI protocol based broth microdilution assay.
Test [19] has as its system Staphylococcus aureus. The test can be described thus: Potentiation of cefoxitin induced antibacterial activity against methicillin-resistant Staphylococcus aureus USA100 assessed as fold change in cefoxitin MIC at 25 uM after 18 hrs by CLSI protocol based broth microdilution assay.
Test [20] deals with Staphylococcus aureus. The test can be described thus: Potentiation of ceftazidime induced antibacterial activity against methicillin-resistant Staphylococcus aureus COL assessed as fold change in ceftazidime MIC at 25 uM after 18 hrs by CLSI protocol based broth microdilution assay.
Test [21] relates to Staphylococcus aureus. Nature of the test: Potentiation of oxacillin induced antibacterial activity against methicillin-resistant Staphylococcus aureus assessed as fold decrease in mecA gene expression at 25 uM by RT-qPCR analysis. In a few lines: (§1)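 Fold dampening is the relative mRNA level of the gene, normalised to 16S rRNA, in oxacillin-treated cells divided by that in cells cotreated with oxacillin plus carbazole. Carbazole was used at 25 or 50 μM, as given in each line.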

Test [22] concerns Staphylococcus aureus. Nature of the test: Potentiation of oxacillin induced antibacterial activity against methicillin-resistant Staphylococcus aureus COL assessed as fold change in oxacillin MIC at 25 uM after 18 hrs by CLSI protocol based broth microdilution assay.
The test system of test [23] is Staphylococcus aureus. Nature of the test: Potentiation of cefoxitin induced antibacterial activity against methicillin-resistant Staphylococcus aureus USA100 assessed as cefoxitin MIC at 25 uM after 18 hrs by CLSI protocol based broth microdilution assay.
Test [24] concerns Staphylococcus aureus. The test can be described thus: Potentiation of methicillin induced antibacterial activity against methicillin-resistant Staphylococcus aureus ATCC 43300 assessed as methicillin MIC at 25 uM after 18 hrs by CLSI protocol based broth microdilution assay.
Test [25] has as its system Staphylococcus aureus. The test can be described thus: Potentiation of cefoxitin induced antibacterial activity against methicillin-resistant Staphylococcus aureus COL assessed as cefoxitin MIC at 25 uM after 18 hrs by CLSI protocol based broth microdilution assay.
Test [26] concerns Staphylococcus aureus. The test can be described thus: Potentiation of oxacillin induced antibacterial activity against methicillin-resistant Staphylococcus aureus assessed as fold decrease in mecI gene expression at 25 uM by RT-qPCR analysis. In outline:
as §1

Test [27] concerns Staphylococcus aureus. The test can be described thus: Potentiation of ampicillin induced antibacterial activity against methicillin-resistant Staphylococcus aureus ATCC 43300 assessed as fold change in ampicillin MIC at 25 uM after 18 hrs by CLSI protocol based broth microdilution assay.
Test [28] relates to Staphylococcus aureus. Nature of the test: Potentiation of oxacillin induced antibacterial activity against methicillin-resistant Staphylococcus aureus USA300 harboring stk1 deletion mutant co-transfected with a plasmid bearing stk1 assessed as fold change in oxacillin MIC at 25 uM after 18 hrs by CLSI protocol based broth microdilution assay.
Test [29] has as its system Staphylococcus aureus. The test can be described thus: Potentiation of methicillin induced antibacterial activity against methicillin-resistant Staphylococcus aureus USA100 assessed as methicillin MIC at 25 uM after 18 hrs by CLSI protocol based broth microdilution assay.
Test [30] has as its system Staphylococcus aureus. The test can be described thus: Potentiation of ceftazidime induced antibacterial activity against methicillin-resistant Staphylococcus aureus USA100 assessed as ceftazidime MIC at 25 uM after 18 hrs by CLSI protocol based broth microdilution assay.
The test system of test [31] is Staphylococcus aureus. Nature of the test: Potentiation of oxacillin induced antibacterial activity against methicillin-resistant Staphylococcus aureus USA100 assessed as oxacillin MIC at 25 uM after 18 hrs by CLSI protocol based broth microdilution assay.
The subject of test [32] is Staphylococcus aureus. Nature of the test: Potentiation of oxacillin induced antibacterial activity against methicillin-resistant Staphylococcus aureus USA300 harboring stk1 deletion mutant assessed as oxacillin MIC at 25 uM after 18 hrs by CLSI protocol based broth microdilution assay.
Test [33] deals with Staphylococcus aureus. Nature of the test: Potentiation of ampicillin induced antibacterial activity against methicillin-resistant Staphylococcus aureus USA100 assessed as fold change in ampicillin MIC at 25 uM after 18 hrs by CLSI protocol based broth microdilution assay.

The source made the active and inactive calls. The rule behind the calls is not given here.

For the compound `Brc1cccc2c1[nH]c1ccccc12`, the result in the test with Staphylococcus aureus [1] and in the test on Staphylococcus aureus [8] was inactive. Moreover, the MIC was 256 µg/mL with Staphylococcus aureus [2]; 0.5 µg/mL in the test with Staphylococcus aureus [4]; 8 µg/mL in the test on Staphylococcus aureus [5]; 1020 µg/mL in the test with Staphylococcus aureus [7]; 0.25 µg/mL in the test with Staphylococcus aureus [10]. Moreover, the “fold change (FC)” value was found to be 2 with Staphylococcus aureus [3]; 2 in the test on Staphylococcus aureus [6]; 1 in the test with Staphylococcus aureus [9]; 4 with Staphylococcus aureus [11]; 2 in the test on Staphylococcus aureus [12]; 1 in the test with Staphylococcus aureus [13].
Turning to `Brc1cccc2[nH]c3ccccc3c12`, the “fold change (FC)” value is given as 1 with Staphylococcus aureus [14]; 1 in the test on Staphylococcus aureus [15]; 4 in the test on Staphylococcus aureus [19]; 1 with Staphylococcus aureus [20]; 4 with Staphylococcus aureus [21]; 1 in the test on Staphylococcus aureus [22]. Moreover, the “fold change (FC)” value stood at 1.28 in the test with Staphylococcus aureus [26]; 2 with Staphylococcus aureus [27]; 8 in the test with Staphylococcus aureus [28]; 2 in the test on Staphylococcus aureus [12]; 4 in the test on Staphylococcus aureus [33]. Besides, the result in the test with Staphylococcus aureus [16] and in the test with Staphylococcus aureus [17] was inactive. Besides, the MIC came to 4 µg/mL in the test on Staphylococcus aureus [18]; 64 µg/mL in the test on Staphylococcus aureus [23]; 4 µg/mL with Staphylococcus aureus [24]; 256 µg/mL with Staphylococcus aureus [25]; 32 µg/mL with Staphylococcus aureus [29]; 512 µg/mL in the test with Staphylococcus aureus [30]. In addition, the MIC in the test with Staphylococcus aureus [31] came to 16 µg/mL; in the test on Staphylococcus aureus [32] it was 0.25 µg/mL.
On to `Brc1ccc2[nH]c3ccc(Br)cc3c2c1`, for which the minimal inhibitory concentration (MIC) stood at 256 µg/mL with Staphylococcus aureus [2], 128 µg/mL in the test on Staphylococcus aureus [4], 32 µg/mL in the test with Staphylococcus aureus [5] and 1020 µg/mL in the test on Staphylococcus aureus [7]. Further, the “fold change (FC)” value worked out at 2 with Staphylococcus aureus [3]; 4 with Staphylococcus aureus [6]; 1 in the test on Staphylococcus aureus [9]; 2 with Staphylococcus aureus [11]; 1 in the test on Staphylococcus aureus [13].

The values above are taken from ChEMBL document CHEMBL5046302, “Identification and Evaluation of Brominated Carbazoles as a Novel Antibiotic Adjuvant Scaffold in MRSA” (2022).
